For one assay, the target named is T1, Adenosine receptor A3 (Homo sapiens, UniProt P0DMS8).
T1 sequence (P0DMS8 whole entry): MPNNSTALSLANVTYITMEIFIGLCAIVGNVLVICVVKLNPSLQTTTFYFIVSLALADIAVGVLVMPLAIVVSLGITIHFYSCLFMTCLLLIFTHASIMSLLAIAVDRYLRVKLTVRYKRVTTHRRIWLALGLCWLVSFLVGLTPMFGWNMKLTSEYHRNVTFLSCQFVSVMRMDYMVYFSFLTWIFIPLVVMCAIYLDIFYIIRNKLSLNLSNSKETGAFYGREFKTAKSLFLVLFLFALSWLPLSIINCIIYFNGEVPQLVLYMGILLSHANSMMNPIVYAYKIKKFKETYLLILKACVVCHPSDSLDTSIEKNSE
Briefly: Displacement of [3H]PSB-11 from recombinant human A3 adenosine receptor expressed in CHO cell membranes measured after 45 mins in presence of adenosine deaminase by liquid scintillation counting method. The essentials: (§1)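 Competition binding on membranes of cells recombinantly expressing the human receptor (CHO or HEK cells), with tritiated radioligand per subtype: [3H]PSB-603 for A2B, [3H]MSX-2 for A2A, [3H]CCPA for A1, [3H]PSB-11 for A3. Ki ± SEM from n = 3, some from extrapolated curves. Weak binders are reported as % inhibition of radioligand binding at 1 μM.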

In the next assay the target is Adenosine receptor A2a (Homo sapiens, UniProt P29274). As to the kind of experiment: Displacement of [3H]MSX-2 from recombinant human A2A adenosine receptor expressed in CHO cell membranes measured after 30 mins in presence of adenosine deaminase by liquid scintillation counting method. An outline of the steps:
as §1

In assay [1] the target is T2, Adenosine receptor A3 (Homo sapiens) (UniProt P0DMS8).
T2 sequence (whole entry): T1 sequence (P0DMS8 whole entry)
Briefly: Displacement of [3H]PSB-11 from recombinant human A3 adenosine receptor expressed in CHO cell membranes at 1 uM measured after 45 mins in presence of adenosine deaminase by liquid scintillation counting method relative to control. The essentials:
(§2)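 Single-point competition binding at human AR subtype membranes, each against its own tritiated radioligand. The test compound is given at 1 μM, and the result is reported as percent inhibition of radioligand binding. The radioligand-specific footnotes give n = 3.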

The species entered for another assay is Homo sapiens. Briefly: Selectivity index, ratio of Ki for displacement of [3H]MSX-2 from recombinant human A2A adenosine receptor expressed in CHO cell membranes to Ki for displacement of [3H]PSB-603 from recombinant human A2B adenosine receptor expressed in CHO cell membranes.
Assay [2] has as its target T3, Adenosine receptor A1 (Homo sapiens) (UniProt P30542).
T3 sequence (whole entry): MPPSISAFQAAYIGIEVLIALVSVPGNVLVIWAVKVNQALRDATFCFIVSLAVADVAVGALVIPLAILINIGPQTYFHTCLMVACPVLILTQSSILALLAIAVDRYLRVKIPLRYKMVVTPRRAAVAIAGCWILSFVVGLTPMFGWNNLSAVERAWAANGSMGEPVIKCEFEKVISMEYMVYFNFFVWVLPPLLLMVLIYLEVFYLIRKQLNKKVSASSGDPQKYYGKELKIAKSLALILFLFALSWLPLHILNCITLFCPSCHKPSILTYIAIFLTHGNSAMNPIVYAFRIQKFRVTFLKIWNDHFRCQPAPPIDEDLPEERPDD
As to the kind of experiment: Displacement of [3H]CCPA from recombinant human A1 adenosine receptor expressed in CHO cell membranes at 1 uM measured after 90 mins in presence of adenosine deaminase by liquid scintillation counting method relative to control. An outline of the steps: as §2

For another assay, the target named is T4, Adenosine receptor A1 (Homo sapiens, UniProt P30542).
T4 sequence (P30542 whole entry): T3 sequence (whole entry)
As to the kind of experiment: Displacement of [3H]CCPA from recombinant human A1 adenosine receptor expressed in CHO cell membranes measured after 90 mins in presence of adenosine deaminase by liquid scintillation counting method. An outline of the steps:
as §1

In another assay the target is T5, Adenosine receptor A2b (Homo sapiens, UniProt P29275).
T5 sequence (P29275 whole entry): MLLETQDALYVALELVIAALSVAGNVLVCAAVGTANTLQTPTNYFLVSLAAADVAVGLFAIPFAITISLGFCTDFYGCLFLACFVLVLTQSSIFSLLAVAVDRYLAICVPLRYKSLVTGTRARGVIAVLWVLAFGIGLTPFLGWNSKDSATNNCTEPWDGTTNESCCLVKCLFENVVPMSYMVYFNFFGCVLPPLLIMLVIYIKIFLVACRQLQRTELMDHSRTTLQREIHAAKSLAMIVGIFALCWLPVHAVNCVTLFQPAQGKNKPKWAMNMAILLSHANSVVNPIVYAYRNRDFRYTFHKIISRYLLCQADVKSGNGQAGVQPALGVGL
As to the kind of experiment: Displacement of [3H]PSB-603 from recombinant human A2B adenosine receptor expressed in CHO cell membranes measured after 75 mins in presence of adenosine deaminase by liquid scintillation counting method. An outline of the steps:
as §1

pKi: −log10 of the molar value. A value given as a limit tells only on which side of the number the result lay.

Sequence of Adenosine receptor A2a (P29274 whole entry): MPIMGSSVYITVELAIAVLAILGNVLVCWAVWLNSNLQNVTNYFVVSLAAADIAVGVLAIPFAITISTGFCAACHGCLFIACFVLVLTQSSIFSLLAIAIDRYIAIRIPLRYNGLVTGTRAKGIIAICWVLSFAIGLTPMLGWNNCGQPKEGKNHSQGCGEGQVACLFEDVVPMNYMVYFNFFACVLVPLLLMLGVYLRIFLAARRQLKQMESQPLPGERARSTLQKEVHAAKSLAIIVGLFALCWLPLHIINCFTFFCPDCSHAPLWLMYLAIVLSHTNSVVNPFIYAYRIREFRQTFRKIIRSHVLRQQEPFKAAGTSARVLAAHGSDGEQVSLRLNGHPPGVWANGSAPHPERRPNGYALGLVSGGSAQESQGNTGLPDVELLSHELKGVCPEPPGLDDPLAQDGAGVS

Consider `CCCn1c(=O)[nH]c2nc(-c3ccc(S(=O)(=O)N4CCN(Cc5ccc(Br)cc5)CC4)cc3)[nH]c2c1=O`, for which the pKi at Adenosine receptor A3 was below 6.00; at Adenosine receptor A2a, 7.11; at Adenosine receptor A1 it was below 6.00; on Adenosine receptor A2b, 9.82. For the same compound, the inhibition amounted to 28% in assay [1] and 31% in assay [2]. Further, in the assay listed under Homo sapiens, the Ratio Ki worked out at 510.

On to `CCCn1c(=O)[nH]c2nc(-c3ccc(S(=O)(=O)N4CCN(c5ccc(O)c(Cl)c5)CC4)cc3)[nH]c2c1=O`, for which the pKi on Adenosine receptor A3 was below 6.00; on Adenosine receptor A2a it was 7.03; on Adenosine receptor A1, below 6.00; at Adenosine receptor A2b, 8.45. Further, the inhibition in assay [1] came out at 41%; in assay [2], 37%. Also, the Ratio Ki in the assay listed under Homo sapiens is above 30.

For `CCCn1c(=O)[nH]c2nc(-c3ccc(S(=O)(=O)N4CCN(Cc5cc(F)cc(OC)c5)CC4)cc3)[nH]c2c1=O`, the pKi on Adenosine receptor A3 was below 6.00; at Adenosine receptor A2a, 6.80; on Adenosine receptor A1, below 6.00; at Adenosine receptor A2b it was 8.99. Besides, the values for the inhibition in assay [1] and in assay [2] were 12% and 31%, respectively. For the same compound, the Ratio Ki in the assay listed under Homo sapiens stood at 160.

Regarding `CCCn1c(=O)[nH]c2nc(-c3ccc(S(=O)(=O)N4CCN(c5ccc(OCCO)cc5)CC4)cc3)[nH]c2c1=O`, the pKi on Adenosine receptor A3 is below 6.00; at Adenosine receptor A2a it was 6.77; at Adenosine receptor A1, below 6.00; at Adenosine receptor A2b, 8.22. Further, the inhibition amounted to 23% in assay [1] and 24% in assay [2]. In the assay filed under Homo sapiens, the Ratio Ki turned out to be 30.

With `CCCn1c(=O)[nH]c2nc(-c3ccc(S(=O)(=O)N4CCN(c5ccc(Cl)c(OC)c5)CC4)cc3)[nH]c2c1=O`, the pKi on Adenosine receptor A3 was below 6.00; at Adenosine receptor A2a, 7.45; on Adenosine receptor A1 it was 6.27; on Adenosine receptor A2b, 9.67. In assay [1], the inhibition was determined as 46%. Further, the Ratio Ki in the assay filed under Homo sapiens came to 160.

As to `CCCn1c(=O)[nH]c2nc(-c3ccc(S(=O)(=O)N4CCN(c5ccccc5)C(C)C4)cc3)[nH]c2c1=O` (stereo not drawn), the pKi on Adenosine receptor A3 was below 6.00; on Adenosine receptor A2a, 6.53; at Adenosine receptor A1, below 6.00; on Adenosine receptor A2b it was 8.15. Besides, the inhibition in assay [1] was -2%; in assay [2], 15%. In the assay filed under Homo sapiens, the Ratio Ki turned out to be 40.

On to `CCCn1c(=O)[nH]c2nc(-c3ccc(S(=O)(=O)N(C)C)cc3)[nH]c2c1=O`, for which the pKi at Adenosine receptor A3 was 5.91; at Adenosine receptor A2a it was 7.28; on Adenosine receptor A1, 6.72; at Adenosine receptor A2b, 7.73. In the assay filed under Homo sapiens, the Ratio Ki came to 3.

Take `CCCn1c(=O)[nH]c2nc(-c3ccc(S(=O)(=O)N4CCN(c5ccccc5Br)CC4)cc3)[nH]c2c1=O`: the pKi at Adenosine receptor A3 is below 6.00; on Adenosine receptor A2a it was 7.05; on Adenosine receptor A1, below 6.00; at Adenosine receptor A2b it was 9.86. Besides, the inhibition amounted to 20% in assay [1] and 28% in assay [2]. In addition, in the assay filed under Homo sapiens, the Ratio Ki was found to be 650.

Turning to `CCCn1c(=O)[nH]c2nc(-c3ccc(S(=O)(=O)N4CCN(c5ccc(O)cc5)CC4)cc3)[nH]c2c1=O`, the pKi at Adenosine receptor A3 was below 6.00; on Adenosine receptor A2a, 7.01; at Adenosine receptor A1, 6.45; at Adenosine receptor A2b, 8.37. Further, the inhibition in assay [1] was determined as 21%. Also, in the assay filed under Homo sapiens, the Ratio Ki turned out to be 20.

Regarding `CCCn1c(=O)[nH]c2nc(-c3ccc(S(=O)(=O)N4CCN(Cc5ccc(OCCOCCOC)cc5)CC4)cc3)[nH]c2c1=O`, the pKi on Adenosine receptor A3 is below 6.00; on Adenosine receptor A2a, 6.50; at Adenosine receptor A1 it was 6.00; on Adenosine receptor A2b, 8.15. Also, in assay [1], the inhibition was found to be 30%. In addition, in the assay listed under Homo sapiens, the Ratio Ki worked out at 50.

Take `CCCn1c(=O)[nH]c2nc(-c3ccc(S(=O)(=O)N4CCN(c5ccccc5Cl)CC4)cc3)[nH]c2c1=O`: the pKi is below 6.00 on Adenosine receptor A3, 6.69 on Adenosine receptor A2a, below 6.00 on Adenosine receptor A1 and 9.39 on Adenosine receptor A2b. The inhibition in assay [1] was found to be 32%; in assay [2], 25%. For the same compound, the Ratio Ki in the assay filed under Homo sapiens worked out at 510.

For the compound `CCCn1c(=O)[nH]c2nc(-c3ccc(S(=O)(=O)N4CCN(C)CC4)cc3)[nH]c2c1=O`, the negative-log Ki (pKi) is below 6.00 at Adenosine receptor A3, 6.85 at Adenosine receptor A2a, 6.48 at Adenosine receptor A1 and 7.32 on Adenosine receptor A2b. For the same compound, the inhibition in assay [1] was found to be 7%. Besides, the Ratio Ki in the assay filed under Homo sapiens is 3.

For `CCCn1c(=O)[nH]c2nc(-c3ccc(S(=O)(=O)N4CCN(c5ccc(F)cc5)CC4)cc3)[nH]c2c1=O`, the pKi at Adenosine receptor A3 is below 6.00; on Adenosine receptor A2a it was 6.97; on Adenosine receptor A1, below 6.00; on Adenosine receptor A2b, 9.19. Moreover, the inhibition in assay [1] was 38%; in assay [2], 14%. Besides, the Ratio Ki in the assay filed under Homo sapiens worked out at 170.

On to `CCCn1c(=O)[nH]c2nc(-c3ccc(S(=O)(=O)N4CCN(Cc5cccc(C)c5)CC4)cc3)[nH]c2c1=O`, for which the negative-log Ki (pKi) at Adenosine receptor A3 is below 6.00; on Adenosine receptor A2a, 6.72; on Adenosine receptor A1, 6.10; at Adenosine receptor A2b, 9.40. For the same compound, the inhibition in assay [1] came to 17%. Also, in the assay listed under Homo sapiens, the Ratio Ki is 480.

As to `CCCn1c(=O)[nH]c2nc(-c3ccc(S(=O)(=O)N4CCN(c5ccccc5C)CC4)cc3)[nH]c2c1=O`, the pKi on Adenosine receptor A3 is below 6.00; on Adenosine receptor A2a, 6.85; on Adenosine receptor A1, 6.38; at Adenosine receptor A2b it was 9.36. For the same compound, the inhibition in assay [1] came out at 25%. In the assay filed under Homo sapiens, the Ratio Ki came out at 320.

Turning to `CCCn1c(=O)[nH]c2nc(-c3ccc(S(=O)(=O)N4CCN(Cc5cccc(OC)c5)CC4)cc3)[nH]c2c1=O`, the pKi is below 6.00 at Adenosine receptor A3, 6.88 on Adenosine receptor A2a, 6.69 on Adenosine receptor A1 and 8.89 on Adenosine receptor A2b. In addition, in assay [1], the inhibition was 27%. The Ratio Ki in the assay filed under Homo sapiens stood at 100.

Turning to `CCCn1c(=O)[nH]c2nc(-c3ccc(S(=O)(=O)N4CCN(Cc5ccc(N=[N+]=[N-])cc5)CC4)cc3)[nH]c2c1=O`, the pKi at Adenosine receptor A3 is below 6.00; at Adenosine receptor A2a it was 6.68; on Adenosine receptor A1 it was 6.31; at Adenosine receptor A2b it was 9.61. For the same compound, the inhibition in assay [1] turned out to be 32%. In the assay filed under Homo sapiens, the Ratio Ki is 850.

As for `CCCn1c(=O)[nH]c2nc(-c3ccc(S(=O)(=O)N(C)CCc4ccccc4)cc3)[nH]c2c1=O`, the pKi on Adenosine receptor A3 was below 6.00; at Adenosine receptor A2a, 6.45; at Adenosine receptor A1, 5.98; on Adenosine receptor A2b, 8.77. For the same compound, the inhibition in assay [1] was found to be 4%. Moreover, the Ratio Ki in the assay filed under Homo sapiens worked out at 210.

`CCCn1c(=O)[nH]c2nc(-c3ccc(S(=O)(=O)N4CCN(c5ccc(Cl)c(O)c5)CC4)cc3)[nH]c2c1=O`: the pKi on Adenosine receptor A3 is below 6.00; on Adenosine receptor A2a, 7.39; on Adenosine receptor A1, 6.95; on Adenosine receptor A2b, 9.38. For the same compound, the inhibition in assay [1] was found to be 31%. Further, in the assay listed under Homo sapiens, the Ratio Ki was 100.

Consider `CCCn1c(=O)[nH]c2nc(-c3ccc(S(=O)(=O)N4CCN(c5ccccc5)CC4)cc3)[nH]c2c1=O`, for which the pKi at Adenosine receptor A3 was below 6.00; at Adenosine receptor A2a, 6.91; at Adenosine receptor A1, 6.44; on Adenosine receptor A2b, 9.19. For the same compound, the inhibition in assay [1] came to 27%. Besides, the Ratio Ki in the assay filed under Homo sapiens stood at 190.

With `CCCn1c(=O)[nH]c2nc(-c3ccc(S(=O)(=O)N4CCN(Cc5ccc(OCCO)cc5)CC4)cc3)[nH]c2c1=O`, the pKi at Adenosine receptor A3 was below 6.00; at Adenosine receptor A2a, 6.62; at Adenosine receptor A1 it was 6.25; on Adenosine receptor A2b it was 7.91. The inhibition in assay [1] turned out to be 17%. Moreover, the Ratio Ki in the assay filed under Homo sapiens was 20.

The record behind these values is ChEMBL document CHEMBL4346653, “A2B Adenosine Receptor Antagonists with Picomolar Potency” (J Med Chem, 2019).
